The values below come from PubChem BioAssay.

Activity calls are given as the source filed them.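 How the source made its calls, unless noted: active means inhibition of the reporter signal at or above 50%; inactive means inhibition below 50%.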

Assay [1] can be described thus: inhibitors of TNFa-induced NFkB p65 translocation, primary screen, imaging, HUVEC, MLSMR starter and 10KST1 sets (AID 438;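 active means inhibition above 20% together with a positive visual image hit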;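 further: compound added about 3h40 before a 20 min TNFalpha stimulation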;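 on inhibition: signal is the nuclear over cytoplasmic p65 intensity ratio per well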). The following applies: HUVEC TNFa-induced p65 nuclear translocation; cell count: measured here: nuclei count (cytotoxicity indicator), at 2.08 µM; inhibition: at 2 µM, stronger effect = higher value, 0% TNFa-plus-vehicle, 100% no-TNFa wells.
The nature of assay [2]: inhibitors of mutant huntingtin aggregation, primary screen, imaging, exon1htt(103Q)mCFP cells, high-content imaging (AID 483;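 active means visual image review flags a hit and inhibition of aggregation exceeds 20%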;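 further: compound exposure lasted 3 days before fixation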;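 on nuclei count: percent of the per-plate median nuclei count of sample wells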). The following applies: exon1htt(103Q)mCFP cell line, aggregate imaging, at 2 µM; inhibition of aggregation: stronger effect = higher value; nuclei count: measured here: cell count, toxicity.
A short description of assay [3]: inhibitors of E-selectin induction by TNFa, primary screen, imaging, HUVEC, immunofluorescence, MLSMR starter and 10KST1 sets (AID 487;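 active means visually confirmed hit in the image check and inhibition above 20%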;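 on inhibition: signal is fraction of cell area covered by stained E-selectin grains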;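 on nuclei count: 100% = median nuclei count of all wells on the same plate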). The following applies: HUVEC TNFalpha-induced E-selectin immunofluorescence imaging, at 2 µM; inhibition: stronger effect = higher value; nuclei count: measured here: cell number, toxicity.
The target in assay [4] is Voltage-gated potassium channel subunit beta-2 (Rattus norvegicus) (UniProt P62483). The assay can be described thus: KvBeta enzyme negative modulators, primary screen, biochemical, NADPH fluorescence (AID 622;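 active means fluorescence slope higher than the sample average by over 3 SD, cut at about -0.22 in these data, passing the limit was not always enough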;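 further: slope of raw intensity against log time taken from 70 to 1610 s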). The following applies: recombinant KvBeta, 4-cyanobenzaldehyde reduction, at 10 µM, stronger effect = higher value.
For assay [5] the target is unchanged. Kind of assay: KvBeta positive modulators, primary screen, biochemical, NADPH fluorescence (AID 623;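 active means NADPH fluorescence slope more negative than the mean of all samples by about 3 SD, 99.7% confidence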;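 further: fluorescence intensity change per second fitted from 20 to 320 s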). The following applies: Recombinant KvBeta, NADPH fluorescence decrease slope, 10 min; at 10 µM; stronger effect = lower value.
Assay [6] deals with Muscarinic acetylcholine receptor M4 (Homo sapiens) (UniProt P08173). Kind of assay: compounds altering M4/GIRK thallium flux, either direction, primary screen, M4 allosteric agonist project, cell-based, HEK293 M4/GIRK, BTC-AM (AID 625;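 active means fluorescence slope after compound addition differing from the mean of all tested samples at 99.7% confidence, mostly higher but some lower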;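 further: thallium influx through GIRK channels coupled to M4 in HEK293 cells with BTC-AM dye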). The following applies: at 10 µM, actives lie on both sides. In a few lines: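 System: HEK293 cells with M4 receptor and GIRK channels | Incubation: Cells overnight at 37 °C, BTC-AM loading 1 h, reads 2 min total | Technique: Kinetic BTC-AM fluorescence sampled at 1 Hz, 10 s pre-addition baseline | Measure: Post-addition slope, 15–24 s, of baseline-normalized fluorescence | Control set: Carbachol positive, DMSO negative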

Assay [7] is described as follows: inhibitors of Sendai virus-induced IRF3 signaling, primary screen, TLR/RLR signaling modifier project, cell-based, Sendai virus stimulus, luciferase, 10K MLSCN set (AID 602276;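 active means inhibition at or above 50% at 10 µM; inactive means inhibition below 50%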;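 further: firefly luciferase from ISG56 promoter only with Renilla not read in this screen; 0% = Sendai virus plus DMSO and 100% = medium plus DMSO without virus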). The following applies: HEK293 RL24 IRF3 luciferase reporter, at 10 µM, stronger effect = higher value.
A short description of assay [8]: inhibitors of poly I:C-induced TLR3 signaling, primary screen, cell-based, poly I:C stimulus, luciferase, 10K MLSCN set (AID 602277). The conditions noted are these: HEK293-TLR3 RL24 IRF3 luciferase reporter, at 10 µM, stronger effect = higher value. (In general: Reporter assays use an easily measured gene product as a stand-in for the process of interest.)

Sequence of Muscarinic acetylcholine receptor M4 (Homo sapiens) (P08173 whole entry, looked up): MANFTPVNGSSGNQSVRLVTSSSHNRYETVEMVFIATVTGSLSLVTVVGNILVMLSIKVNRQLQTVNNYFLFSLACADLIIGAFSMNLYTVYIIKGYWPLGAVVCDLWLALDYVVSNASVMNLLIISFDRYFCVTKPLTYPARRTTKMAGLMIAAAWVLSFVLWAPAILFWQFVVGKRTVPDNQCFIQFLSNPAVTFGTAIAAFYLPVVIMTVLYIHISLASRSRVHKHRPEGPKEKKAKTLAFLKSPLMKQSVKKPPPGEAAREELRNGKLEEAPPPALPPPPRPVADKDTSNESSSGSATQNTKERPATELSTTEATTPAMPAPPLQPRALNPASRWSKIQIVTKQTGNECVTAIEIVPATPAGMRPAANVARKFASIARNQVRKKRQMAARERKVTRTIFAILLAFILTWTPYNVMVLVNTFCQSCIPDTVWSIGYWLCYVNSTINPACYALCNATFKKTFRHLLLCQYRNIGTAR
Sequence of Voltage-gated potassium channel subunit beta-2 (Rattus norvegicus) (P62483 whole entry, looked up): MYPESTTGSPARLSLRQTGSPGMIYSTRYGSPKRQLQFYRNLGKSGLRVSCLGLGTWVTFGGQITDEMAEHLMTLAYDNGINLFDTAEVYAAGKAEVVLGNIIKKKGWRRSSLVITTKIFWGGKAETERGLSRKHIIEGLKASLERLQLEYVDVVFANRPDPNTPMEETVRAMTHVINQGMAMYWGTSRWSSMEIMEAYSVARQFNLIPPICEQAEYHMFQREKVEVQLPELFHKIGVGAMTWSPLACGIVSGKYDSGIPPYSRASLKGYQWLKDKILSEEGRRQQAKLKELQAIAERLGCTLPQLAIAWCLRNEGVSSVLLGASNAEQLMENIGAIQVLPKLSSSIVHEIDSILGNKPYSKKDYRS

As to `O=C(CCCn1ncn2c(cc3occc32)c1=O)N1CCc2ccccc2C1`, the cell count in assay [1] is 363. Also, the inhibition (commonly the relative decrease from the control value, in per cent) is -0.7% (inactive) in assay [1], -81.7% (inactive) in assay [3], 8.38% (inactive) in assay [7] and 8.89% (inactive) in assay [8]. Moreover, the inhibition of aggregation in assay [2] is 4.2% (inactive). The values for the nuclei count in assay [2] and in assay [3] were 93.3% and 101%, respectively. Besides, the fluorescence slope in assay [4] was -0.484 (inactive); in assay [6], 0.00605 (inactive). The NADPH fluorescence slope in assay [5] is -0.00018 (inactive).

`CCN(Cc1nc2cc(OC)c(OC)cc2c(=O)[nH]1)C(=O)c1ccc(S(=O)(=O)N(C)C)cc1`: in assay [1], the cell count was determined as 311. Further, the inhibition in assay [1] was 11.1% (inactive); in assay [3], 14.8% (inactive); in assay [7] it was 13.8% (inactive); in assay [8] it was 28.7% (inactive). Also, the inhibition of aggregation in assay [2] is -0.9% (inactive). In addition, the nuclei count in assay [2] was found to be 119%; in assay [3], 89.6%. The fluorescence slope in assay [4] is -0.399 (inactive); in assay [6], 0.00948 (inactive). Further, the NADPH fluorescence slope in assay [5] was -0.000108 (inactive).

`CN=C1CC(C)(C)CC(=O)/C1=C(/O)CCC(=O)NC`: the cell count in assay [1] amounted to 367. Moreover, the inhibition in assay [1] was 10.4% (inactive); in assay [3], 50.5% (inactive); in assay [7], 13% (inactive); in assay [8], 15.4% (inactive). Also, the inhibition of aggregation in assay [2] was 10.3% (inactive). Further, the nuclei count in assay [2] amounted to 104%; in assay [3], 90.9%. Besides, the fluorescence slope in assay [4] is -0.45 (inactive); in assay [6], 0.00526 (inactive). In assay [5], the NADPH fluorescence slope was -1.9e-05 (inactive).

For `Cc1ccc(S(=O)(=O)CCc2nnc(NC(=O)c3cnccn3)s2)cc1`, the cell count in assay [1] was 578. Also, the inhibition in assay [1] was -46.9% (inactive); in assay [3] it was -82.9% (inactive); in assay [7], 10.8% (inactive); in assay [8], 22.5% (inactive). In addition, in assay [2], the inhibition of aggregation was -22.9% (inactive). The nuclei count is 116% in assay [2] and 117% in assay [3]. Besides, the fluorescence slope in assay [4] was -0.407 (inactive); in assay [6], 0.00653 (inactive). Besides, the NADPH fluorescence slope in assay [5] was -8.1e-06 (inactive).

With `CCOc1ccc(-c2noc(-c3ccncc3)n2)cc1OCC`, in assay [1], the cell count came out at 807. For the same compound, the inhibition is 1.7% (inactive) in assay [1], -21.2% (inactive) in assay [3], 4.12% (inactive) in assay [7] and -4.62% (inactive) in assay [8]. Further, the inhibition of aggregation in assay [2] is 33.6% (inactive). The nuclei count was found to be 106% in assay [2] and 117% in assay [3]. For the same compound, the fluorescence slope in assay [4] is -0.533 (inactive); in assay [6] it was 0.023 (active). Moreover, in assay [5], the NADPH fluorescence slope is 4e-05 (inactive).

Consider `CCOC(=O)c1sc(NC(=O)CNC(=O)Cn2cnc3sc(C)c(C)c3c2=O)nc1C`, for which the cell count in assay [1] came to 260. The inhibition was 12.2% (inactive) in assay [1], -61.8% (inactive) in assay [3], 16.7% (inactive) in assay [7] and 24.7% (inactive) in assay [8]. Moreover, the inhibition of aggregation in assay [2] is -12.7% (inactive). The figures for the nuclei count in assay [2] and in assay [3] were 112% and 109%, respectively. The figures for the fluorescence slope in assay [4] and in assay [6] were -0.565 (inactive) and 0.00606 (inactive), respectively. For the same compound, in assay [5], the NADPH fluorescence slope is -1.6e-06 (inactive).

`CCOC(=O)C1=C(Cn2cnc3ccccc32)NC(=O)NC1c1cc(C)ccc1C` (centres undefined): the cell count in assay [1] came to 562. Besides, the inhibition in assay [1] is -10.3% (inactive); in assay [3], 0.3% (inactive); in assay [7], 27.2% (inactive); in assay [8], 19% (inactive). The inhibition of aggregation in assay [2] is -15.4% (inactive). In addition, the nuclei count in assay [2] is 106%; in assay [3], 104%. Also, the values for the fluorescence slope in assay [4] and in assay [6] were -0.461 (inactive) and 0.00427 (inactive), respectively. For the same compound, the NADPH fluorescence slope in assay [5] is -1.9e-05 (inactive).

Consider `COc1ccccc1OCc1ccc(C(=O)NC(C)(C)C)o1`, for which, in assay [1], the cell count was determined as 735. For the same compound, the inhibition in assay [1] was -5.5% (inactive); in assay [3], -20.5% (inactive); in assay [7], -16.1% (inactive); in assay [8], -22.5% (inactive). For the same compound, in assay [2], the inhibition of aggregation is 0.6% (inactive). Also, the nuclei count in assay [2] was found to be 62.4%; in assay [3], 112%. Moreover, the figures for the fluorescence slope in assay [4] and in assay [6] were -0.601 (inactive) and 0.00541 (inactive), respectively. Also, the NADPH fluorescence slope in assay [5] is 5.2e-05 (inactive).

Turning to `Cc1cnc(-c2nnc(N(C)C(=O)C3CCOC3)s2)cn1` (centres undefined), the cell count in assay [1] was 340. The inhibition in assay [1] is -12.1% (inactive); in assay [3] it was 41.6% (inactive); in assay [7], -2.32% (inactive); in assay [8], -11.8% (inactive). Moreover, the inhibition of aggregation in assay [2] was 26.6% (inactive). Besides, the nuclei count came out at 79% in assay [2] and 88.5% in assay [3]. Besides, the fluorescence slope is -0.552 (inactive) in assay [4] and 0.00481 (inactive) in assay [6]. Further, in assay [5], the NADPH fluorescence slope is -6.2e-06 (inactive).

For `CCOC(=O)N1CCN(C(=O)C2c3cc(OC)c(OC)cc3C(=O)N3CCc4ccccc4C23)CC1` (centres undefined), the cell count in assay [1] stood at 312. Moreover, the inhibition in assay [1] was 0.5% (inactive); in assay [3], 6.9% (inactive); in assay [7], 14.7% (inactive); in assay [8], 13.6% (inactive). Further, in assay [2], the inhibition of aggregation is 13.5% (inactive). The results for the nuclei count in assay [2] and in assay [3] were 104% and 102%, respectively. The fluorescence slope was -0.397 (inactive) in assay [4] and 0.00684 (inactive) in assay [6]. Moreover, the NADPH fluorescence slope in assay [5] was 4.3e-05 (inactive).

Regarding `COc1ccc2c(c1)CCc1c(C(=O)N3CC4(C)CC3CC(C)(C)C4)noc1-2` (centres undefined), the cell count in assay [1] was 250. Further, the inhibition is -6.9% (inactive) in assay [1], -59% (inactive) in assay [3], 1.5% (inactive) in assay [7] and 10.1% (inactive) in assay [8]. Also, the inhibition of aggregation in assay [2] is 18.9% (inactive). Further, the nuclei count in assay [2] worked out at 98.8%; in assay [3], 104%. Moreover, the fluorescence slope in assay [4] is -0.586 (inactive); in assay [6], 0.00924 (inactive). The NADPH fluorescence slope in assay [5] was -1.4e-05 (inactive).

As to `Cc1onc(-c2ccccc2Cl)c1C(=O)Nc1cccc(-c2cn3cccnc3n2)c1`, the cell count in assay [1] came to 369. In addition, the inhibition in assay [1] is -10.3% (inactive); in assay [3] it was -4% (inactive); in assay [7], 7.13% (inactive); in assay [8], 1.48% (inactive). In addition, the inhibition of aggregation in assay [2] is 7.8% (inactive). In addition, the nuclei count was found to be 100% in assay [2] and 109% in assay [3]. Moreover, the fluorescence slope in assay [4] is -0.0447 (inactive); in assay [6], 0.00573 (inactive). The NADPH fluorescence slope in assay [5] was -9.5e-06 (inactive).

On to `CN1CCN(C(=O)CCC(=O)c2ccc(F)cc2)CC1`, for which the cell count in assay [1] was determined as 478. In addition, the inhibition in assay [1] was 3.9% (inactive); in assay [3], -2.6% (inactive); in assay [7], 5.42% (inactive); in assay [8], 11.9% (inactive). Moreover, the inhibition of aggregation in assay [2] was -7.4% (inactive). Moreover, the nuclei count is 122% in assay [2] and 97.1% in assay [3]. The fluorescence slope is -0.444 (inactive) in assay [4] and 0.00581 (inactive) in assay [6]. For the same compound, the NADPH fluorescence slope in assay [5] was 5.6e-05 (inactive).

Regarding `Cc1cc(NC(=O)CCC(=O)N(CC2CCCO2)C(C(=O)NC2CCCC2)c2ccccc2C)no1` (centres undefined), the cell count in assay [1] stood at 341. The inhibition in assay [1] was 0% (inactive); in assay [3], -106% (inactive); in assay [7], 20.9% (inactive); in assay [8] it was 21.7% (inactive). Besides, the inhibition of aggregation in assay [2] is 26.9% (inactive). Also, the nuclei count in assay [2] was determined as 63.6%; in assay [3], 117%. In addition, the fluorescence slope is -0.453 (inactive) in assay [4] and 0.00469 (inactive) in assay [6]. In addition, the NADPH fluorescence slope in assay [5] is -5.7e-05 (inactive).
